Measurements from ChEMBL document CHEMBL4321808, “Heteroaryl Phosphonates as Noncovalent Inhibitors of Both Serine- and Metallocarbapenemases” (J Med Chem, 2019).

Assays:
[1] = Inhibition of N-terminal 6x-His-tagged VIM-2 (unknown origin) expressed in Escherichia coli Rosetta 2 (DE3) assessed as reduction in nitrocefin hydrolysis by spectrophotometry; design: species or system Bacteria
How it was run: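 Metallo-enzyme assay in 50 mM HEPES pH 7.2 with 50 µM zinc sulfate, 0.01% Triton X-100 and 20 µg/mL BSA, 37 °C. NDM-1 was construct 1 with the His/SUMO tag cleaved, at 2 nM; VIM-2 had its His tag TEV-cleaved, at 0.5 nM. Nitrocefin hydrolysis read at 486 nm; IC50 from sigmoidal fit, Ki by Cheng-Prusoff; mostly duplicate.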

[2] = Inhibition of N-terminal 6x-His/Sumo-tagged NDM-1 (29 to 270 residues) (unknown origin) expressed in Escherichia coli BL21 (DE3) assessed as reduction in nitrocefin hydrolysis by spectrophotometry; design: species or system Bacteria
How it was run: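 Metallo-enzyme assay in 50 mM HEPES pH 7.2 with 50 µM zinc sulfate, 0.01% Triton X-100 and 20 µg/mL BSA, 37 °C. NDM-1 was construct 1 with the His/SUMO tag cleaved, at 2 nM; VIM-2 had its His tag TEV-cleaved, at 0.5 nM.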

[3] = Inhibition of N-terminal 6x-His-tagged Klebsiella pneumoniae KPC2 (25 to 293 residues) assessed as reduction in nitrocefin hydrolysis by spectrophotometry
How it was run: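 Purified recombinant KPC-2 at 1 nM in 100 mM Tris-HCl pH 7.0 with 0.01% Triton X-100, 37 °C, reaction started by enzyme. IC50 from sigmoidal fit; Ki by Cheng-Prusoff using the nitrocefin Km. Run in duplicate, or once or in triplicate for some compounds.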

[4] = Permeability in MDCK-MDR1 cells assessed as drug recovery; type: ADME, cell-based, Canis lupus familiaris; conditions: dog

| SMILES | Ki [1] [µM] | Ki ([2]; read-out: Ki) [µM] | Ki [3] [µM] | Ki [2] | Drug recovery [4] [%] |
| --- | --- | --- | --- | --- | --- |
| Cc1cc(C)c2c(CP(=O)(O)O)cc(=O)oc2c1 | 0.82 | 33.8 |  |  |  |
| Cc1cc(F)c2c(CP(=O)(O)O)cc(=O)oc2c1 | 3.3 | 230 | 8.5 |  |  |
| O=P(O)(O)Cc1ccnc2ccccc12 | 30.3 |  | 326 | Not Active |  |
| CC(C)NCC(O)COc1cccc2ccccc12 (stereo not given) [PROPRANOLOL] |  |  |  |  | 97 |
| C[C@H]1O[C@@H](O[C@H]2[C@@H](O)C[C@H](O[C@H]3[C@@H](O)C[C@H](O[C@H]4CC[C@@]5(C)[C@H](CC[C@@H]6[C@@H]5C[C@@H](O)[C@]5(C)[C@@H](C7=CC(=O)OC7)CC[C@]65O)C4)O[C@@H]3C)O[C@@H]2C)C[C@H](O)[C@@H]1O [DIGOXIN] |  |  |  |  | 105 |
| COc1cc(C)cc2oc(=O)cc(CP(=O)(O)O)c12 |  |  | 11.9 |  |  |
| Cn1c(=O)cc(CP(=O)(O)O)c2ccccc21 | 7.5 | 81 |  |  |  |
| Cc1cc2oc(=O)cc(CP(=O)(O)O)c2cc1C | 2.1 | 44.3 |  |  |  |
